Compound activity from PubChem.
The list is not random: actives were taken first. Their share in the collection is about 2.3%.
TRPC6 inhibitor – mouse TRPC6 channel inhibition; 1.1% of 310,000 active; Q61143; AID 2553; B-score at 10 µM; HEK293-TRPC6, membrane potential dye, ACh-evoked depolarization; active compounds read low;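 active means B-score under library mean minus 3 SD, initial fluorescence not abnormally high, positive integrated signal ratio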;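 further: B-score derived from integrated fluorescence ratio over the kinetic read; more negative B-score means stronger inhibition of depolarization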
TRPC6 act – activators of mouse TRPC6 channel | Q61143 | HEK293-TRPC6 membrane potential dye fluorescence; active compounds read high | B-score at 10 µM | 0.13% of 310,000 active | AID 2550;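 active means B-score of the integrated fluorescence ratio above library mean plus 3 SD, and starting fluorescence ratio within library mean plus 5 SD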;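 further: higher score means more depolarization so channel activation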
TRPC4 potent – allosteric potentiators of mouse TRPC4 channel; HEK293 TRPC4beta/mu-opioid, DAMGO EC20, Fluo-4 Ca2+ flux; active compounds read high; B-score at 10 µM; 0.42% of 310,000 active;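 active means B-score of calcium response area above 5 SD of library B-scores, with initial fluorescence ratio within 5 SD of library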;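 further: B-score of integrated fluorescence ratio over time as area under calcium response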
Target sequence (Q9QUQ5 whole entry, looked up): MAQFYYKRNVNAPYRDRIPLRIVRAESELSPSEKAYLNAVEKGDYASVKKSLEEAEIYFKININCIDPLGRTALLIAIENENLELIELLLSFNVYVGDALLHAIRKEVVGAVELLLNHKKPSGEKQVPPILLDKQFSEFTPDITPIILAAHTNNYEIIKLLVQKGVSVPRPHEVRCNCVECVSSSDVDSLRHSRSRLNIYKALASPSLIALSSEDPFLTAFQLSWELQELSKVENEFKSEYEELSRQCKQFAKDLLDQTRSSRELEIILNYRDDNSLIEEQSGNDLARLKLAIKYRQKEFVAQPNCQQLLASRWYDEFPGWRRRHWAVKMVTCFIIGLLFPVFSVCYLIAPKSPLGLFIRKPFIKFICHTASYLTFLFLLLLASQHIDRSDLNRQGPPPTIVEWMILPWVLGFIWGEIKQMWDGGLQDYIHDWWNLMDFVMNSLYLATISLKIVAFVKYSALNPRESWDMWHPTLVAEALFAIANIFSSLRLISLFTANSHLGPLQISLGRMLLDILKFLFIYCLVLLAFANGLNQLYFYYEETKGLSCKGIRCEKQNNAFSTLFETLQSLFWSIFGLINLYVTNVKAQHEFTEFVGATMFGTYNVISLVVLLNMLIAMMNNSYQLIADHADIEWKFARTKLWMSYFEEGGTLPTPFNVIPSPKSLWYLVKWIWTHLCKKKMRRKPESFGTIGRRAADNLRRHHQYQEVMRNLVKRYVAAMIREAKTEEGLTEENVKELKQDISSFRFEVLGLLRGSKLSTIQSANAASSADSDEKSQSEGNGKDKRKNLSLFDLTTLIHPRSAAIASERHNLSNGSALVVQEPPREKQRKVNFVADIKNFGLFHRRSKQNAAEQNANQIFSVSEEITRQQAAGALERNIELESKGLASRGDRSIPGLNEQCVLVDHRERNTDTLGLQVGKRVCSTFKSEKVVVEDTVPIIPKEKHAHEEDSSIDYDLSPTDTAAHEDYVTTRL
TRPC4 agonist – opens the mouse TRPC4 cation channel | AID 2237 | B-score at 10 µM | Q9QUQ5 | HEK293 TRPC4beta/mu-opioid, Fluo4 calcium fluorescence; active compounds read high | 0.49% of 310,000 active;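 active means B-score above 5 SD of library B-scores, and initial fluorescence ratio not above library mean plus 5 SD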;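 further: positive B-score marks a calcium rise read as TRPC4 activation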
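Assay system: HEK293 stable line with TRPC4beta plus mu-opioid receptor; schedule: 45 min room-temperature Fluo4 loading, 110 s read; technique: kinetic Fluo4 calcium fluorescence; evaluation: integrated baseline-normalised fluorescence ratio, converted to per-well B score; controls: buffer (low) and maximal DAMGO (high)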
TRPC4 inh – TRPC4 (mouse) channel inhibition; Q9QUQ5; HEK293 TRPC4beta/mu-opioid, DAMGO-evoked Fluo4 calcium flux; active compounds read low; B-score at 10 µM; 0.39% of 300,000 active; AID 2247;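 active means B-score over 3 SD under the library average, no early fluorescence shift, positive overall ratio signal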
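Material: HEK293 cells with stable TRPC4beta plus mu-opioid receptor expression / Probe or stimulus: DAMGO in two steps, submaximal then maximal / Compound: single concentration per test compound / Technique: kinetic Fluo4 fluorescence imaging of calcium influx / Read-out: per-well B score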
TRPC4 sel inh 2 – second selectivity test of TRPC6 inhibitors: effect on mouse TRPC4; inhibition, % at 10 µM; shares compounds with TRPC6 inhibitor; HEK293 TRPC4/MOR, membrane potential dye fluorescence; channel activated by saturating DAMGO dose; 42% of 920 active; AID 2776;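 active means compounds whose fluorescence signal differed from control wells by over 3 SD, either direction, in both duplicate plates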
TRPC4 spec – mouse TRPC4 off-target activity of TRPC6 inhibitors; activity change, negative = inhibition, % at 10 µM; 61% of 920 active; shares compounds with TRPC6 inhibitor; HEK293 TRPC4/mu-opioid, membrane potential fluorescence;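 active means rise or fall in signal beyond 3 SD of buffer-only wells in both replicate plates, either sign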;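 further: integrated kinetic ratio of fluorescence range over baseline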
HEK293 MPD ctr 2-1 – parental HEK293 nonspecific activity of TRPC6 inhibitors, second screen; shares compounds with TRPC6 inhibitor; parental HEK293 membrane potential dye fluorescence; maximal acetylcholine challenge after compound addition; signal change vs control, % at 10 µM; 31% of 920 active; AID 2779;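 active means membrane potential signal moving either way by over 3 SD of the maximum-effect control, in both duplicate plates, meaning non-specific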
HEK293 MPD ctr-1 – parental HEK293 nonspecific activity of TRPC6 inhibitors; shares compounds with TRPC6 inhibitor; parental HEK293 membrane potential dye fluorescence; membrane potential signal change, % at 10 µM; 60% of 920 active; AID 2780;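 active means membrane potential signal shifting up or down by more than 3 SD of buffer-only wells, on both duplicate plates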
HEK293 MPD ctr-2 – checks TRPC6 modulator effects in parental HEK293 cells; membrane potential signal change, % at 10 µM; membrane potential dye fluorescence; AID 488924; 51% of 2,400 active; shares compounds with TRPC6 inhibitor;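 active means membrane potential signal moves up or down beyond 5 SD from buffer-only wells, on both duplicate plates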
HEK293 MPD ctr 2-2 – second counter-screen for TRPC6 modulators: effect in parental HEK293 cells; shares compounds with TRPC6 inhibitor; membrane potential dye fluorescence; after compound, maximal acetylcholine stimulation; inhibition, % at 10 µM; AID 488926; 14% of 2,400 active;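 active means membrane potential signal drops by more than 5 SD from the mean control signal, in both duplicate plates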;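 further: plate controls were acetylcholine ECmax control wells for no effect and buffer only wells for full effect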
TRPC4 ctr mod – tests whether TRPC6 modulators also affect mouse TRPC4; shares compounds with TRPC6 inhibitor; HEK293 TRPC4/mu-opioid, membrane potential fluorescence; percent change from control (negative = decrease, positive = increase), % at 10 µM; 69% of 2,400 active;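 active means membrane potential signal moved up or down beyond 5 SD of buffer control wells, in both duplicate plates, actives on both sides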;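 further: plate controls were assay buffer wells for no effect and DAMGO maximal-effect wells for full effect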
TRPC4 ctr inh 2 – second check of whether TRPC6 modulators also affect mouse TRPC4 | inhibition, % at 10 µM | shares compounds with TRPC6 inhibitor | 55% of 2,400 active | HEK293 TRPC4/mu-opioid, membrane potential dye fluorescence; stimulated with maximal-effect DAMGO;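 active means drop in membrane potential signal beyond 5 SD of the control wells in both duplicate plates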;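 further: TRPC4 counter screen for TRPC6 hits run under conditions tuned for TRPC6 not TRPC4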
TRPC6 block conf – confirmation of mouse TRPC6 inhibitors. shares compounds with TRPC6 inhibitor. AID 488960. HEK293-TRPC6, membrane potential dye, ACh-evoked depolarization. 43% of 3,300 active. inhibition, % at 10 µM;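 active means fluorescence ratio falls more than 5 SD below the full-stimulation control mean, in both duplicate runs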;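 further: integrated fluorescence ratio of peak minus minimum over baseline after agonist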
TRPC6 act conf – mouse TRPC6 activator confirmation; 11% of 2,800 active; shares compounds with TRPC6 inhibitor; HEK293-TRPC6 membrane potential dye fluorescence, FDSS; activation, % at 10 µM;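 active means ratio signal rise beyond 5 SD above unstimulated control wells' mean, seen in both duplicate runs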;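 further: plate controls were buffer EC0 wells for no effect and acetylcholine ECmax response for full effect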
* hit, by the source's call; i = inactive; · = no result given; ! = repeats disagree.

SMILES	TRPC6 inhibitor	TRPC6 act	TRPC4 potent	TRPC4 agonist	TRPC4 inh	TRPC6 block conf	TRPC6 act conf	others
CCOc1cc2c(C#N)c(N3CCNCC3)nc(N)c2c(N)n1	-5.88*	i	12*	i	i	37.5%*	i	HEK293 MPD ctr-2=-193.5%*;HEK293 MPD ctr 2-2=i;TRPC4 ctr mod=-25.0%*;TRPC4 ctr inh 2=i
Cc1cccn2c(=O)c3cc(C(=O)NC(C)C)c(=N)n(Cc4ccncc4)c3nc12	-7.57*	i	i	i	i	76.5%*	i	TRPC4 sel inh 2=72.5%*;TRPC4 spec=-19.3%*;HEK293 MPD ctr 2-1=-15.5%*;HEK293 MPD ctr-1=-303.5%*
Cc1cc(OCC(=O)NCCCn2ccnc2)c2c(C)c(C)c(=O)oc2c1	-6.13*	i	i	i	i	i	i	HEK293 MPD ctr-2=-276.0%*;HEK293 MPD ctr 2-2=i;TRPC4 ctr mod=-48.5%*;TRPC4 ctr inh 2=36.5%*
O=C(CN(C(=O)CCC(=O)Nc1nccs1)c1cccc(F)c1)NCCc1ccccc1	i	i	i	i	i	·	·
COc1ccc([N+](=O)[O-])cc1NC(=O)C(C)N1CCCC1 (stereo not given)	-6.1*	i	i	i	i	72.0%*	i	HEK293 MPD ctr-2=i;HEK293 MPD ctr 2-2=85.5%*;TRPC4 ctr mod=i;TRPC4 ctr inh 2=i
Fc1ccc(-c2cn(-c3ccccc3)c3[n+]2CCS3)cc1	i	i	i	i	i	·	·
Cn1c(=O)c2c(nc(SCCN3CCCCC3)n2Cc2ccc(Cl)cc2)n(C)c1=O	-6.23*	i	40*	80*	i	i	i	HEK293 MPD ctr-2=-121.0%*;HEK293 MPD ctr 2-2=i;TRPC4 ctr mod=26.5%*;TRPC4 ctr inh 2=93.0%*
COc1ccc2oc(C(=O)OCC(=O)N(C)C3CCCCC3)c(C)c2c1	i	i	i	i	i	·	·
CCNC(=O)c1cc2c(=O)n3cccc(C)c3nc2n(CCc2ccccc2)c1=N	-7.38*	i	i	i	i	63.0%*	i	HEK293 MPD ctr-2=-141.0%*;HEK293 MPD ctr 2-2=73.5%*;TRPC4 ctr mod=-27.5%*;TRPC4 ctr inh 2=47.5%*
COCCNC(=O)C(=O)NCC(c1ccc2c(c1)OCO2)N1CCN(c2ccc(F)cc2)CC1 (stereo not given)	i	i	i	i	i	·	·
Cc1c(Br)c([N+](=O)[O-])nn1C(C)C(=O)N1CCc2ccccc2C1 (stereo not given)	-5.98*	i	i	i	i	80.0%*	i	HEK293 MPD ctr-2=i;HEK293 MPD ctr 2-2=93.0%*;TRPC4 ctr mod=19.0%*;TRPC4 ctr inh 2=i
CCN1/C(=C/C=C/C=C/c2sc3ccccc3[n+]2CC)Sc2ccccc21	i	i	i	i	i	·	·
COC(=O)C1=C(C)NC(C)=C(C(=O)OC)C1C(=O)OC(C)C(=O)c1ccccc1 (stereo not given)	i	i	i	i	i	·	·
Cc1ccc(-n2ncc(C(=O)Nc3cc(Cl)ccc3Cl)c2C2CCNCC2)cc1	i	i	i	i	i	·	·
O=C(NNC(=S)NC(=O)c1ccc(Br)cc1)c1cccc([N+](=O)[O-])c1	i	i	i	i	i	·	·
CC(=O)NC(CC(=O)Nc1nc(C)cs1)c1ccccc1 (stereo not given)	i	i	i	i	i	·	·
O=C(CSc1nc(O)c(Cc2ccccc2)c(=O)[nH]1)Nc1nnc(SCc2ccccc2)s1	i	20*	i	i	i	i	142.5%*	HEK293 MPD ctr-2=308.0%*;HEK293 MPD ctr 2-2=i;TRPC4 ctr mod=58.0%*;TRPC4 ctr inh 2=i
COc1cccc(-c2cccc(NC(=O)C3CCN(Cc4ccc(C)o4)CC3)c2)c1	-5.32*	i	i	i	i	i	·	HEK293 MPD ctr-2=127.5%*;HEK293 MPD ctr 2-2=i;TRPC4 ctr mod=18.0%*;TRPC4 ctr inh 2=44.5%*
Cc1ccccc1C(=O)NC1CC(C)(C)NC(C)(C)C1	i	i	i	i	i	·	·
CC(=O)NCCc1c[nH]c2ccc(O)cc12	i	i	i	i	i	·	·
CCOC(=O)c1cc(C#N)c(N2CCN(c3ccccn3)CC2)nc1-c1ccccc1	i	i	i	i	i	·	·
CCOc1ccccc1Nc1cc(C)nc2ccc(C)cc12	-7.7*	i	i	i	i	61.5%*	i	TRPC4 sel inh 2=46.5%*;TRPC4 spec=-12.6%*;HEK293 MPD ctr 2-1=i;HEK293 MPD ctr-1=-209.0%*
Cc1ccc(-c2cn(-c3ccc(OC(F)F)cc3)c3[n+]2CCCCC3)cc1	i	i	i	i	i	·	·
COc1ccccc1OCc1ccc(C(=O)N2CCOCC2)o1	i	i	i	i	i	·	·
CCCc1ccc(S(=O)(=O)NCC2CCCN2CC)cc1 (stereo not given)	i	i	i	i	i	·	·
SMILES	TRPC6 inhibitor	TRPC6 act	TRPC4 potent	TRPC4 agonist	TRPC4 inh	TRPC6 block conf	TRPC6 act conf	others
COc1ccc(NC(=O)CSC(C)c2nc3ccccc3c(=O)[nH]2)cc1 (stereo not given)	i	i	i	i	i	·	·
Cc1ccc(F)cc1NC(=O)c1sc2ncn(CC(=O)N3CCN(c4ccccn4)CC3)c(=O)c2c1C	i	i	i	i	i	·	·
Cc1ccc(OCCCNC2CCCC2)cc1	i	i	i	i	i	·	·
COc1cc(/C=C(\C#N)c2ccccn2)cc(OC)c1O	-5.11*	13.6*	i	i	i	46.5%*	146.5%*	HEK293 MPD ctr-2=458.0%*;HEK293 MPD ctr 2-2=72.5%*;TRPC4 ctr mod=66.5%*;TRPC4 ctr inh 2=i
CN1CCN(C2CCN(S(=O)(=O)c3ccc(C(C)(C)C)cc3)CC2)CC1	i	13.4*	i	i	i	i	104.0%*	HEK293 MPD ctr-2=193.0%*;HEK293 MPD ctr 2-2=i;TRPC4 ctr mod=32.5%*;TRPC4 ctr inh 2=i
O=C(N/N=C/c1sc2ccccc2c1O)c1ccccc1	i	i	i	i	i	·	·
